One series can be described thus: in vitro. Particulars: human, liver microsomes. Background: Microsomes from liver hold many membrane-bound enzymes, among them those of drug oxidation.
Series [1] can be described thus: Oral bioavailability in rat. Type of series: ADME, organism-based. The following applies: in vivo.
Series [2] can be described thus: Half life in rat. Type of series: ADME, organism-based. The following applies: in vivo.
Series [3] can be described thus: Partition coefficient of the compound at pH 7.4. Particulars: octanol/water. Type of series: physicochemical. The procedure, abridged:
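cLogD at pH 7.4 calculated with ACD pchbat version 9.3.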

Series [4] is described as follows: Volume of distribution at steady state in rat. The format is ADME, organism-based. The following applies: in vivo, read-out: Vdss.
Series [5] in a line: Plasma clearance in rat. The format is ADME, organism-based.

The term microsomal CLint denotes the rate of metabolic loss divided by the concentration. In the case of `N#Cc1cccc(-c2ccc3nnc(Cc4ccc5ncccc5c4)n3n2)c1`, the microsomal CLint at 0.5 h, 1 µM in “in vitro” stood at 22.7 µL/min/mg.

Consider `C[C@@H](c1c[nH]c2ncccc12)c1nnc2ccc(-c3ccc(C#N)cc3)nn12`, for which the microsomal CLint at 0.5 h, 1 µM in “in vitro” is 28 µL/min/mg. Same read-out and setting: as for `CC(C)Nc1ccc2nnc([C@@H](C)c3c[nH]c4ncccc34)n2n1`, the figure is 25 µL/min/mg; as for `CCNc1ccc2nnc([C@@H](C)c3c[nH]c4ncccc34)n2n1`, 18 µL/min/mg. The bioavailability is dose-corrected exposure relative to a reference, in per cent. Higher therefore signals good availability. The term half-life denotes the time in which the quantity being followed falls by half. Read a low half-life as rapid decline. As usually defined, the logD is lipophilicity at a set pH, counting ionised and neutral species. Broadly, the clearance is the volume of plasma or blood freed of the substance per unit of time. Read a high clearance as efficient removal. In turn, `C[C@@H](c1ccc2ncccc2c1)c1nnc2ccc(-c3cnn(C)c3)nn12` returned a bioavailability in series [1] of 58%. For the same compound, the half-life in series [2] was 1.9 h. The logD in series [3] stood at 2.05. Moreover, the Vd in series [4] came out at 3.5 L/kg. In series [5], this compound came in with a clearance of 21 mL/min/kg. The compound also returned an intrinsic clearance (microsomal CLint) at 0.5 h, 1 µM in the series “in vitro” below 7.6 µL/min/mg. `Nc1ccc2nnc(Cc3ccc4ncccc4c3)n2n1`: the microsomal CLint at 0.5 h, 1 µM in the series “in vitro” is below 7.6 µL/min/mg. Same read-out and setting: then `CN(C)c1ccc2nnc(Cc3ccc4ncccc4c3)n2n1`, with 35 µL/min/mg. The compound `C[C@@H](c1ccc2ncccc2c1)c1nnc2ccc(-c3ccc(F)c(F)c3)nn12` displayed a bioavailability in series [1] of 52%. Moreover, the half-life in series [2] was 3.6 h. In addition, in series [3], the logD is 3.07. Besides, the Vd in series [4] turned out to be 3.6 L/kg. The same compound had a clearance in series [5] of 31 mL/min/kg. This compound also yielded a microsomal CLint at 0.5 h, 1 µM in the series “in vitro” of 13.4 µL/min/mg. On to `COc1ccc(-c2ccc3nnc([C@@H](C)c4ccc5ncccc5c4)n3n2)cc1F`, for which the intrinsic clearance (microsomal CLint) at 0.5 h, 1 µM in “in vitro” was 281 µL/min/mg. Same read-out and setting: as for `COc1ccc(-c2ccc3nnc([C@@H](C)c4ccc5ncccc5c4)n3n2)cc1C`, the figure is 304 µL/min/mg; as for `Cc1cccc(-c2ccc3nnc([C@@H](C)c4ccc5ncccc5c4)n3n2)c1`, 81.8 µL/min/mg. Compound `C[C@@H](c1ccc2ncccc2c1)c1nnc2ccc(-c3cccc(C#N)c3)nn12` gave a bioavailability in series [1] of 13%. The compound further gave a half-life in series [2] of 4.8 h. Moreover, the logD in series [3] was 2.8. The Vd in series [4] was found to be 4.9 L/kg. Besides, in series [5], the clearance turned out to be 22 mL/min/kg. In the series “in vitro”, this compound gave an intrinsic metabolic clearance (microsomal CLint) at 0.5 h, 1 µM of 17.9 µL/min/mg. For `C[C@@H](c1ccc2ncccc2c1)c1nnc2ccc(-c3ccc(C#N)cc3)nn12`, the intrinsic clearance (microsomal CLint) at 0.5 h, 1 µM in “in vitro” worked out at 12.1 µL/min/mg. Still for that read-out and setting: as for `C[C@@H](c1ccc2ncccc2c1)c1nnc2ccc(-c3ccccc3C#N)nn12`, the figure is 23.1 µL/min/mg. As to `C[C@@H](c1ccc2ncccc2c1)c1nnc2ccc(-c3ccc4c(c3)OCCO4)nn12`, the intrinsic metabolic clearance (microsomal CLint) at 0.5 h, 1 µM in the series “in vitro” amounted to 304 µL/min/mg. Against the preceding compound, the microsomal CLint at 0.5 h, 1 µM is about 13-fold higher. Consider `CNC(=O)c1ccc(-c2ccc3nnc([C@@H](C)c4ccc5ncccc5c4)n3n2)cc1`, for which the microsomal CLint at 0.5 h, 1 µM in the series “in vitro” was 12.2 µL/min/mg.

Take `CCS(=O)(=O)c1ccc(-c2ccc3nnc([C@@H](C)c4ccc5ncccc5c4)n3n2)cc1`: the microsomal CLint at 0.5 h, 1 µM in the series “in vitro” turned out to be 10.4 µL/min/mg. On to `C[C@@H](c1ccc2ncccc2c1)c1nnc2ccc(-c3ccc(S(C)(=O)=O)cc3)nn12`, for which the microsomal CLint at 0.5 h, 1 µM in “in vitro” was below 7.6 µL/min/mg. As for `C[C@@H](c1ccc2ncccc2c1)c1nnc2ccc(-c3ccc(N(C)C)nc3)nn12`, in “in vitro”, the microsomal CLint at 0.5 h, 1 µM amounted to 232 µL/min/mg. Same read-out and setting: then `C[C@@H](c1ccc2ncccc2c1)n1nnc2ncc(-c3cnn(C)c3)nc21`, with below 7.6 µL/min/mg. For `C[C@@H](c1ccc2ncccc2c1)n1nnc2ncc(-c3cnn(CCO)c3)nc21`, the intrinsic metabolic clearance (microsomal CLint) at 0.5 h, 1 µM in “in vitro” is below 7.6 µL/min/mg. On the same count and under the same terms, as for `CC(C)Nc1ccc2nnc([C@@H](C)c3ccc4ncccc4c3)n2n1`, the figure is 20.2 µL/min/mg; as for `Cn1cc(-c2ccc3nnc(Cc4c[nH]c5ncccc45)n3n2)cn1`, below 7.6 µL/min/mg; as for `C[C@@H](c1c[nH]c2ncccc12)c1nnc2ccc(-c3cnn(C)c3)nn12`, below 7.6 µL/min/mg. Same read-out and setting: as for `Fc1ccc(-c2ccc3nnc(Cc4ccc5ncccc5c4)n3n2)cc1F`, the figure is 13.4 µL/min/mg.

The values above are taken from ChEMBL document CHEMBL2429765 (J Med Chem, 2013).
